Source: the EternaBench riboswitch data

Test system: MS2 coat protein
Experiment: apparent Kd, MS2 coat protein; higher = weaker binding; RNA-MaP array; FMN 200 µM where present
How it was run: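 Binding was read on Illumina sequencing-chip clusters where stalled E. coli RNA polymerase had transcribed each design. A titration of SNAP-549-labelled MS2 coat protein began at 0.7 or 1.5 nM and doubled to 3 µM, once without ligand and once with constant ligand, in 100 mM Tris-HCl pH 7.5, 80 mM KCl, 4 mM MgCl2, BSA, DTT, yeast tRNA and Tween-20. The apparent Kd is the median of filtered per-cluster binding-curve fits, based on green signal normalised to red-channel RNA signal and control-cluster median Fmax.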

[1] = designed as: OFF switch for flavin mononucleotide, no ligand
[2] = ligand present: flavin mononucleotide, designed as: OFF switch for flavin mononucleotide
[3] = designed as: ON switch for flavin mononucleotide, no ligand
[4] = ligand present: flavin mononucleotide, designed as: ON switch for flavin mononucleotide

Sequence	apparent Kd [1]	apparent Kd [2]	apparent Kd [3]	apparent Kd [4]
CCGCCCUGAGGAUAUCCACCCUCAUACAUGAGGAUCACCCAUGUUCACCCUUGGGUUCCCGGAGAAGGCAGCCUUC	566 nM	548 nM	–	–
GGAUCGAAUGUGAGGAUAUGCUGGUCCUUGGAUCAGCAGAAGGCACAUGAGGAUCACCCAUGUGGUAACGGUCC	–	554 nM	–	–
AUACUCAUGUAAGGAUAUGCAGCCGUUUCGGCUGCAGAAGGUACUAUAAUACAUGAGGAUCACCCAUGUCUUUUUAAUUUUUAC	–	–	281 nM	38.9 nM
GGAGACCUCACAGGAUAUGCUGGACUUUGUCCAGCAGAAGGGUGAAAACAUGAGGAUCACCCAUGUAUGGUCUCCAAAUUUAAU	–	–	183 nM	13.7 nM
AUACUCAUGUAAGGAUAUGCAGCCGAAACGGCUGCAGAAGGUACUAUAAUACAUGAGGAUCACCCAUGUCAAAAUUAAAUAGUU	–	–	185 nM	31.7 nM
UGAGCUUGUGUGAGGAUAUGAGUUCGGAAAUGAGCUUAGAAGGCACAUGAGGAUCACCCAUGUAAGCGAGUUCG	72.2 nM	74.7 nM	–	–
GUACCAUAUGAGAAGGCGAUCAUGAAACAUGAUCGAGGAUAUCAUGAAAACAUGAGGAUCACCCAUGUAUGGGUAUUAAGGUAC	–	–	61.4 nM	23.7 nM
CAAAGGACAGGAUAUGCGAGGGAGCCCGUGCAGGUCGCCCAACAUGAGGAUCACCCAUGUAGAAGGGUCAAAAC	32.8 nM	25.8 nM	–	–
GGGCCGGUGGAGAAGGAGCUUACGAAACGUAGGCUAGGAUAUCCACAUGAGGAUCACCCAUGUGGGAAUAUCUGAUUUUCACAG	4.4 nM	4.48 nM	–	–
GUCAGCUCGUGAGGAUAUAUAACACUGCUUCGGCAGUGUAUUAAGAUCACAUGAGGAUCACCCAUGUAGAAGGCACGAGCUGAU	5.04 nM	8.94 nM	–	–
UCGGCGCGAGGAUAUACGUUUGCUUUUUGGGAUCGUUGCGUACAUGAGGAUCACCCAUGUAGAAGGCGCGCCGC	17.6 nM	73.8 nM	–	–
GGUUGUCAUCGUCAUCCUUUCGGUACAUGAGGAUCACCCAUGUAGGAUAUGCUGCUCUCGGUGUGGCAGAAGGGCGUGUGUGUU	24.4 nM	39.5 nM	–	–
UUUUAACAUGAGGAUCACCCAUGUGAGGAUAUCGAAAUUUAUAUUAAUAUUUAUAAAACGAGAAGGCACAUUUU	104 nM	82.8 nM	–	–
GAGCGAAAGCUCAAUGUCGAUAGCAGAAGGACAUGUAAUCAUGAAAUAACAUGAGGAUCACCCAUGUAGGAUAUGCUAUCGACU	309 nM	88.8 nM	–	–
AUAUUACGAGGAUAUCGUUUUUUUCACAUGAGGAUCACCCAUGUUAUUUAUGUUUCGUUUCGAGAAGGCGUAAGUU	25 nM	22.1 nM	–	–
GGUACCUUUACAGGAUAUGCUAGGGUUUCCUUAGCAGAAGGGUGAUACAUGAGGAUCACCCAUGUGGUGCCAGGGCGUGAGCCC	–	–	117 nM	341 nM
GCGUCAGAAUUAAUUGUGACAUACAGAAGGCAAAAGUUAGGAUUAGACAUGAGGAUCACCCAUGUUGAGGAUAUGUAGAGAAUC	9.69 nM	8.52 nM	–	–
UCACCUGCCGAGGAUAUGAACGUAUUGAAUUGAUUAGAAGGCGGCACAUGAGGAUCACCCAUGUCACUGCACGC	11.7 nM	11.5 nM	–	–
CGCAGUACUUAGGUACCACACAUGAGGAUCACCCAUGUAUCACAGGAUAUGCAUGAUAUAUUCAGGCAGAAGGGUGAUCUUACC	–	–	79.7 nM	318 nM
CGAGACCUCACAGGAUAUGCUGGACUUUGUCCAGCAGAAGGGUGAAAACAUGAGGAUCACCCAUGUAUGGUCUCCAAAUUUAAC	–	–	175 nM	12.9 nM
CUGUGACGGUGCGCAAGUGGACGGAGAAGGGACACAUGAGGAUCACCCAUGUGAGCCUGCUAUUGUCAGGAUAUCCGUUCGUAC	8.69 nM	13.8 nM	–	–
GAUUAACAUGAGGAUCACCCAUGUGAGGAUAUGGACUUGCCCACUUAACCAUUAGAGUCUAGAAGGCGCAUCUA	29.4 nM	25.5 nM	–	–
AAGUCAGCAGGAUAUGCGAUGGUGUACUAGGUAGUUUACCCACAUGAGGAUCACCCAUGUAGAAGGGCUGGCUA	59.1 nM	148 nM	–	–
UGUUUUCAUGUAGGAUAUGCUUGUCGUAGAUACGCAGAAGGACAUGAGGAUCACCCAUGUUAAUGCGACAGAGUAUAGAUUCUU	15.3 nM	20.6 nM	–	–
GGAAUCUGUGUCACUCCAUUGACAUGAGGAUCACCCAUGUCGCAGGAUAUCAGGCGCGGAGCGACUGAGAAGGGCGACUCGCGG	86.4 nM	50.5 nM	–	–
GUGGCUAGUGCAGGAUAUCGGCGCGUGUAGUGCCGAGAAGGGCACAUGAGGAUCACCCAUGUGAUCAAUCACUGCUAAGGCCGC	5.19 nM	5.37 nM	–	–
AGCUGUGGCCGAGGAUAUCUAAUAACUCAAACCGAAAUAUAAUCGGACAUGAGGAUCACCCAUGUAGAGAAGGCGGUCUCAGCA	84.6 nM	154 nM	–	–
GGACGUCCCAUUAACAUGAGGAUCACCCAUGUCAAAAGACAUGAGGAUAUGGUACCUAAUUGGUACCAGAAGGCAUGGACGUCC	–	–	1210 nM	106 nM

Sequence	apparent Kd [1]	apparent Kd [2]	apparent Kd [3]	apparent Kd [4]
UGAUAGGACAGAGGAUAUACGUGCUAGAGAUACUAGCAAAAUUUCCUAACAUGAGGAUCACCCAUGUAGAAGGCUGUCCUAUCU	6.73 nM	14.2 nM	–	–
GCACUGGAUGUAGGAUAUCAGGACGAUAAGUCCUGAGAAGGACAUGAGGAUCACCCAUGUGCCUUAACCAGUGCAUAUAAUAUA	12.9 nM	17.3 nM	–	–
AUCAAUCGUGUAGGAUAUGCGUGGCGAAGCUAUGCAGAAGGACAUGAGGAUCACCCAUGUCUUUCUGUCUGCGUACAGACAGGA	18 nM	43.4 nM	–	–
AAAAAACAUGAGGAUCACCCAUGUAAAAAAAUCGCAGGAUAUAAGGUCGCGAAAGCGACCUUAGAAGGGCGAUCCU	–	–	267 nM	78.1 nM
CCCAAACUUGGGCUUGGUGGUGCAUAGGAUAUCCUUGAACAUGAGGAUCACCCAUGUACAACUGUGGAGAAGGGUGCAGGGCCU	–	–	372 nM	111 nM
AGAACACAUGAGGAUCACCCAUGUGAGGAUAUCGAUGUCCCAGGGCGGGUGCGGGACUCGAGAAGGCACUUGGA	41.9 nM	88 nM	–	–
AAGCAACAUGAGGAUCACCCAUGUAGCAGGGUCAGAGGAUAUUUGAGCUUGGCGAGGGUUAAAGAAGGUUGAUAUC	–	–	38.8 nM	43.6 nM
GGGUACAACGGAGGAUAUCAUGUAAAUACAUGAGGAUCACCCAUGUCGAUGGAGACAUCGGAGAUUGAGAAGGCCGAUGUACCG	–	–	160 nM	8.88 nM
UUCCUGGUGUAGAAGGAGGCCGAGCUCAAGCGGACGUCCUGAAUUGCGGGCCUAGGAUAUACAUGAGGAUCACCCAUGUACGGA	39.8 nM	111 nM	–	–
AUGGUACAUGAGGAUCACCCAUGUCCAGCAAAUCAAGGAUAUGGACGACAAAUUUCUCGGCCAGAAGGUGAAACAA	–	–	39.4 nM	21.5 nM
CUAGCAACAUGAGGAUCACCCAUGUAGGAUAUCGCUAUUGUAAUCAUGAAACAUGAUUACAAUAGCGAGAAGGACAUAUGCUAG	6.44 nM	9.28 nM	–	–
CACAAUCUAUCUGAGGAUAUCAUGAAAAAAACAUGAGGAUCACCCAUGUGCAGGAAAACUGCAUAUGAGAAGGCAGAUAGAUUGG	–	–	658 nM	28.3 nM
GGGCUUUGGGAGAAGGUACAAUAAAUUAGGAGAACAUGAGGAUCACCCAUGUAAGGAUAUCCCAUGUUGUAUUAUGGUACAACC	519 nM	273 nM	–	–
UUUAUGUCAGGAUAUGAGUCGUAGAACAAUAGUACUACGUCUCAGAAGGGACAUGAGGAUCACCCAUGUGCCUC	40.4 nM	316 nM	–	–
AUGUCCUGAGGAUAUGGUCCAUUACACAUGAGGAUCACCCAUGUGGGUCUCGCCUGUAGGCCAGAAGGUAGGUCUU	52.8 nM	49.5 nM	–	–
GUAUUAAAGAUCCAUUUAUACAACAUGAGGAUCACCCAUGUGCAGGAUAUCGUGUGUUUUAUAUUCGAGAAGGGCAAAUUCAUU	50.7 nM	105 nM	–	–
CCUCUAACCUAGGAUAUAGGUAGACCUAGUCGCCUAGAAGGAGGUACAUGAGGAUCACCCAUGUAUAUUGGGCU	277 nM	127 nM	–	–
GGACAUCCCACAGGAUAUGCUGGACUUUGUCCAGCAGAAGGGUGAAGAACAUGAGGAUCACCCAUGUGGAUGUCCAUAUUUAAU	–	–	1440 nM	95.4 nM
UGUCAUUUACAGAAGGGUAGUUGGGUUUUACAUGAGGAUCACCCAUGUUUUACAGGAUAUGUGUUUUGUUACUAUUAAAGUUCA	66.5 nM	123 nM	–	–
UUCAUGUAAGGAUAUGCGGGCGGGCGCGUUUGUGUUUGUUUGUAGAAGGUACAUGAGGAUCACCCAUGUACUGG	22 nM	68.2 nM	–	–
UUUGGGAACUCUAUGGGCCGCUACAUGAGGAUCACCCAUGUGCAGGAUAUAGGCGUUACUACCACCUAGAAGGGCACAGAAUGA	32.5 nM	47.6 nM	–	–
CCAAGCUGUGUGAGGAUAUGCUGAACCUUGGUUCAGCAGAAGGCACAUGAGGAUCACCCAUGUGAAGAGCUUGG	17.3 nM	69.3 nM	–	–
UUGUUGUAUGUAGGAUAUGCAUAUUGUUAUUAUGCAGAAGGACAUGAGGAUCACCCAUGUAUAUUAUUAUUAUAUGUUAUAUAU	23.5 nM	27.8 nM	–	–
GAUCCGGUCAAGAGGAUUUUGGAGUGAGAAGGGAGGCUGCUACAUGAGGAUCACCCAUGUGAUACUCAGGAUAUUAGUCUACUA	–	–	215 nM	155 nM
UCUAUGUAAGAGAAGGAGGACUUCAUGAGGAUCACCCAUGUGUUAGUACUUAGGAUAUUUGACAACAUGAGGAUCACCCAUGUC	–	–	65.7 nM	61.7 nM
AACUACCCGUCAGGAUAUCGCCGUAGGUCCUCGGGUCUCGCCGUCAUACAUGAGGAUCACCCAUGUGAGAAGGGACGGGUUUCA	20.9 nM	136 nM	–	–
CUUAGACAUGAGGAUCACCCAUGUGAGGAUAUGAUGCGAUCGUCGAAAGACGAUAGCAUCAGAAGGCACAUAUG	132 nM	301 nM	–	–
